Positions of bridges follow the written chain, without caps; N, C: chain ends. Non-standard residues stand in square brackets, D forms with d. Residues, ends and D or L forms follow the SMILES beside them. Chains are numbered I, II in the order given. Dap = NC[C@H](N)C(=O)O
Legend:
[1] = biological target: T1, Neuropeptide Y receptor type 1 (Homo sapiens, UniProt P25929); assay: Displacement of (sCy5)-[Lys2 Arg4]-BVD15 from GFP-tagged Y1R in human HEK293T cells assessed as inhibitory constant incubated for 5 mins followed by (sCy5)-[Lys2 Arg4]-BVD15 addition and measured after 30 mins by fluorescence based assay; assay type: cell-based
T1 sequence (P25929 whole entry): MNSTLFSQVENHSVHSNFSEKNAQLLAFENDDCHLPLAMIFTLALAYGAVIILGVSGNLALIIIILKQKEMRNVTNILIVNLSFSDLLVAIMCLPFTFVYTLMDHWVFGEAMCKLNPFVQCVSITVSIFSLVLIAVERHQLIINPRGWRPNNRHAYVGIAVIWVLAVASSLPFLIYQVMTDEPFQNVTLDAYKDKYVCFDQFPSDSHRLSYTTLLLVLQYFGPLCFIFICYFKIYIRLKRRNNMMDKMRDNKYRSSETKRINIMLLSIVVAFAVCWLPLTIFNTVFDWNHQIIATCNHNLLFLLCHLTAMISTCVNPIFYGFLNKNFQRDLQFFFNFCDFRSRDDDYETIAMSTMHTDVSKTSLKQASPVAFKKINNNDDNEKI

[2] = biological target: T2, Neuropeptide Y receptor type 4 (Homo sapiens, UniProt P50391); assay: Displacement of (sCy5)-[Lys2 Arg4]-BVD15 from GFP-tagged Y4R in human HEK293T cells assessed as inhibitory constant incubated for 5 mins followed by (sCy5)-[Lys2 Arg4]-BVD15 addition and measured after 30 mins by fluorescence based assay; assay type: cell-based
Summary of the method: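 Competitors (10^-10–10^-6 M) added in HBSS/0.1% BSA with H33342 for 5 min, then 100 nM final (sCy5)-[Lys²Arg⁴]-BVD15 for 30 min at 37 °C. Washed and imaged confocally; granule counts per cell. Non-specific binding with 100 nM PP.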

[3] = species: Homo sapiens; assay: Selectivity index, ratio of Ki of GFP-tagged Y4R in human HEK293T cells to Ki GFP-tagged Y1R in human HEK293T cells; assay type: cell-based
Summary of the method: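 Ratio of mean Ki values, Y4/Y1, from whole-cell competition binding in tetracycline-induced 293TR Y1-GFP or Y4-GFP cells. Tracer was 100 nM (sCy5)-[Lys²Arg⁴]-BVD15, added after 5 min competitor preincubation, then 30 min at 37 °C, with imaging read-out.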

[4] = biological target: T2, Neuropeptide Y receptor type 4; assay: Agonist activity at Y4R in human HEK293T cells assessed as increase in beta-arrestin recruitment incubated for 60 mins by Hoechst 33342 dye based fluorescence analysis
[5] = biological target: T2, Neuropeptide Y receptor type 4; assay: Agonist activity at Y4R in human HEK293T cells assessed as increase in beta-arrestin recruitment incubated for 60 mins by Hoechst 33342 dye based fluorescence analysis relative to pancreatic polypeptide
[6] = biological target: T3, Neuropeptide Y receptor type 1 (Homo sapiens) (UniProt P25929); assay: Potency index, ratio of Ki of compound to Ki of 1229U91 for displacement of (sCy5)-[Lys2 Arg4]-BVD15 from GFP-tagged Y1R in human HEK293T cells assessed as inhibitory constant incubated for 5 mins followed by (sCy5)-[Lys2 Arg4]-BVD15 addition and measured after 30 mins by fluorescence based assay
T3 sequence (whole entry): T1 sequence (P25929 whole entry)

T2 sequence (P50391 whole entry): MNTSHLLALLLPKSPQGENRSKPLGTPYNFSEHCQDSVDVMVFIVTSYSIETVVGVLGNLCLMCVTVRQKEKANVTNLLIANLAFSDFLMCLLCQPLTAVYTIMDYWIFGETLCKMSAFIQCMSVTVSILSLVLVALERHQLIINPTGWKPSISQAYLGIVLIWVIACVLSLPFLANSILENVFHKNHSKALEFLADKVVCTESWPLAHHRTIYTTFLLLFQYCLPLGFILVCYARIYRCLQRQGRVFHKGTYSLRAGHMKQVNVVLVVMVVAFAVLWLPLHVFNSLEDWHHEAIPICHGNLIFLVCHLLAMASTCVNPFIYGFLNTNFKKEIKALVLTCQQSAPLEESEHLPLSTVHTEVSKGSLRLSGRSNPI

Ki [1]: 0.575 nM
Ki [2]: 245 nM
EC50 [4]: 7.59 nM
Rmax [5]: 49.1%
Ki ratio [6]: 2
SMILES: CC[C@H](C)[C@H](N)C(=O)N[C@H]1CCC(=O)NC[C@@H](C(=O)N[C@@H](Cc2ccc(O)cc2)C(=O)N[C@@H](CCCNC(=N)N)C(=O)N[C@@H](CC(C)C)C(=O)N[C@@H](CCCNC(=N)N)C(=O)N[C@@H](Cc2ccc(O)cc2)C(N)=O)NC(=O)[C@@H]2CCCN2C(=O)[C@@H](NC(=O)[C@@H](N)[C@@H](C)CC)CCC(=O)NC[C@@H](C(=O)N[C@@H](Cc2ccc(O)cc2)C(=O)N[C@@H](C)C(=O)N[C@@H](CC(C)C)C(=O)N[C@@H](CCCNC(=N)N)C(=O)N[C@@H](Cc2ccc(O)cc2)C(N)=O)NC(=O)[C@@H]2CCCN2C1=O (I: H-IEP[Dap]YALRY-NH2 / II: H-IEP[Dap]YRLRY-NH2; amide I:2-II:4, I:4-II:2)
Ratio Ki [3]: 419

Source: ChEMBL document CHEMBL4402612, “Heterodimeric Analogues of the Potent Y1R Antagonist 1229U91, Lacking One of the Pharmacophoric C-Terminal Structures, Retain Potent Y1R Affinity and Show Improved Selectivity over Y4R” (J Med Chem, 2020)
